Published values collected from several papers.
Lines come from different studies, so protocols differ.
CDKL1: Cyclin-dependent kinase-like 1 (CDKL1, Homo sapiens, UniProt Q00532)
P2RY14: P2Y purinoceptor 14 (P2RY14, Homo sapiens, UniProt Q15391)
TNIK: TRAF2 and NCK-interacting protein kinase (TNIK, Homo sapiens, UniProt Q9UKE5)
JAK3 JH1: Tyrosine-protein kinase JAK3, JH1 (JAK3, Homo sapiens, UniProt P52333)
Nuclear receptor subfamily 4 group A member 2: Nuclear receptor subfamily 4 group A member 2 (Homo sapiens, UniProt P43354)
IRAK4: Interleukin-1 receptor-associated kinase 4 (IRAK4, Homo sapiens, UniProt Q9NWZ3)

C[C@H](NC(=O)C(=O)Nc1ccccc1C(C)(C)C)C(=O)N[C@@H](CC(=O)O)C(=O)COc1c(F)c(F)cc(F)c1F gave a kinact/KI of 2.42e+06 M⁻¹ s⁻¹ (Caspase-1 (CASP1, Homo sapiens, UniProt P29466); enzyme activity, inhibitor).
COc1ccc2oc(-c3ccc4nc(N)oc4c3)c/c(=N\c3ccccc3NC(=O)CCN)c2c1 has a remaining binding of 94% (CDKL1; binding; 1 µM).
With C[C@]1(O)CCCN(c2nc(Nc3ccc(S(=O)(=O)N[C@H]4CC[C@H](CN5CCN(c6ccc(C7CCC(=O)NC7=O)cc6F)CC5)CC4)cc3Cl)ncc2C(F)(F)F)C1 (stereo partly drawn) the remaining binding was 32% (Serine/threonine-protein kinase ULK1 (ULK1, Homo sapiens, UniProt O75385); binding, competition with immobilised ligand; 1 µM).
With CCOC(=O)[C@H](Cc1c[nH]c2ccccc12)NC(=O)COc1ccc(C)cc1 the inhibition was -48.9% (P2RY14; cAMP, antagonist; HEK293; 0.1 µM).
Cc1cc(O)c(-c2ccc([C@@H](C)CN(C)C)cc2)c2c1[nH]c(=O)c1sccc12 gave an inhibition of 10.5% (TNIK; enzyme activity, inhibitor; 0.1 µM).
The inhibition of Cc1ccc(OCC(=O)N[C@@H](Cc2c[nH]c3ccccc23)C(=O)OC(C)C)cc1 is reported as 110% (P2RY14; cAMP, antagonist; HEK293; 0.1 µM).
The remaining binding of N#Cc1ccc(NC(=O)Nc2ccccc2)cc1 is reported as 96% (JAK3 JH1; cell-free assay, competition with immobilised ligand; 25 µM).
For O=C(COc1ccc(Br)cc1)N[C@@H](Cc1c[nH]c2ccccc12)C(=O)O, the inhibition was 39% (P2RY14; cAMP, antagonist; HEK293; 0.1 µM).
COC(=O)c1cn(C)c2ccc(-c3cccnc3)cc12 has a ΔTm of -0.46 °C (Nuclear receptor subfamily 4 group A member 2; thermal stability, DSF; 100 µM).
For NC/C(=C\F)COc1cccc(Cn2c(=S)[nH]c(=O)c3[nH]cnc32)c1, the remaining activity was 90.7% (Eosinophil peroxidase (Homo sapiens, UniProt P11678); enzyme activity, inhibitor; 10 µM).
The remaining activity of CNC(=O)c1ccccc1Nc1nc(Nc2ccc(CO)cc2)ncc1Cl is reported as 1.39% (IRAK4; enzyme activity, inhibitor, radiometric; 1 µM).
For O=C(COc1ccccc1)N[C@@H](Cc1c[nH]c2ccccc12)C(=O)O, the inhibition was 82.7% (P2RY14; cAMP, antagonist; HEK293; 0.1 µM).
The ΔTm of COc1cccc(-c2ccc(NC(=O)C3=C(C(=O)O)CCC3)c(F)c2)c1 is reported as -1.52 °C (Nuclear receptor subfamily 4 group A member 2; thermal stability, DSF; 100 µM).
C#Cc1cc(-c2cc(Nc3nc(N[C@@H](C)c4ccc(F)cn4)ncc3Cl)n[nH]2)ccc1C=O has an inhibition of 56.6% (TNIK; enzyme activity, inhibitor; 0.2 µM).
The ΔTm of CCC(C)(C)C(=O)O[C@H]1C[C@@H](C)C=C2C=C[C@H](C)[C@H](CC[C@@H]3C[C@@H](O)CC(=O)O3)[C@H]21 is reported as -11 °C (Nuclear receptor subfamily 4 group A member 2; thermal stability, DSF; 100 µM).
CCCCC(=O)Nc1ccc(-c2ccc3ncn(CCC)c(=O)c3c2)cn1 gave a remaining binding of 75% (CDKL1; binding, competition with immobilised ligand; 0.5 µM).
With COc1cccc2c(Nc3ccc4[nH]c(C(=O)N/N=C/c5ccc(SC)cc5)cc4c3)cc(C)nc12 the ΔTm was 0.02 °C (Nuclear receptor subfamily 4 group A member 2; thermal stability, DSF; 100 µM).
The inhibition of O=C(COc1ccc(C(F)(F)F)cc1)N[C@@H](Cc1c[nH]c2ccccc12)C(=O)O is reported as 34.8% (P2RY14; cAMP, antagonist; HEK293; 0.1 µM).
With CCCCCCCC(=O)c1c(O)cc(O)cc1CC(=O)OCC the ΔTm was -3.11 °C (Nuclear receptor subfamily 4 group A member 2; thermal stability, DSF; 100 µM).
CS(=O)(=NC#N)c1ccccc1Nc1nc(Nc2ccnc(CO)c2)ncc1Cl (stereo not drawn) has a remaining activity of 4.68% (IRAK4; enzyme activity, inhibitor, radiometric; 1 µM).
The inhibition of CC(C)OC(=O)[C@H](Cc1c[nH]c2ccccc12)NC(=O)c1ccc2nccnc2c1 is reported as 89.6% (P2RY14; cAMP, antagonist; HEK293; 0.1 µM).
The ΔTm of CC[C@H](C)C(=O)O[C@H]1C[C@H](O)C=C2C=C[C@H](C)[C@H](CC[C@@H](O)C[C@@H](O)CC(=O)O)[C@H]21 is reported as -0.15 °C (Nuclear receptor subfamily 4 group A member 2; thermal stability, DSF; 100 µM).
With O=Cc1ccc(OCC(=O)N[C@@H](Cc2c[nH]c3ccccc23)C(=O)O)cc1 the inhibition was 58.7% (P2RY14; cAMP, antagonist; HEK293; 0.1 µM).
The ΔTm of CCC(=O)NS(=O)(=O)c1ccc(-c2c(-c3ccccc3)noc2C)cc1 is reported as -1.15 °C (Nuclear receptor subfamily 4 group A member 2; thermal stability, DSF; 100 µM).
For O=C(N[C@@H](Cc1c[nH]c2ccccc12)C(=O)O)c1c[nH]c2ccccc12, the inhibition was 36.7% (P2RY14; cAMP, antagonist; HEK293; 0.1 µM).
C1=C/COCc2cc(ccc2OCCN2CCCC2)Nc2nccc(n2)-c2cccc(c2)COC/1 has a remaining signal of 7.2% (JAK3 JH1; cell-free assay; 0.1 µM).
For CCCCCCCC(=O)c1cc(OC)c(OC)c(OC)c1CC(=O)OCC, the ΔTm was -1.02 °C (Nuclear receptor subfamily 4 group A member 2; thermal stability, DSF; 100 µM).
